For test [1], the system named is total α-tubulin in QBI-293 cells. The test is described as follows: Total α-tubulin ELISA. It counts as cell-based. The conditions noted are these: at doses typically required to induce an elevation in AcTub. The method, boiled down:
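QBI-293 cells were plated at 6 × 10⁵ cells/well, grown overnight at 37 °C and 5% CO₂, then given fresh medium with vehicle (DMSO) or 1 and 10 μM test compound for 4 h. Lysis was in RIPA with protease inhibitors, 1 mM PMSF and 1 μM TSA, followed by 100000g for 30 min at 4 °C. Supernatant was BCA-normalized and α-tubulin measured by ELISA as fold-change versus vehicle. Samples were run at least in triplicate; significance was by two-tailed unpaired t test.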

Test [2] relates to acetylated α-tubulin (AcTub) in QBI-293 cells. The test is described as follows: Acetyl-tubulin assay. Type of test: cell-based. The conditions noted are these: for shape of concentration–response in the AcTub assay: comparison of 1 and 10 μM. The method, boiled down:
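QBI-293 cells kept at 37 °C, 5% CO₂, trypsinised and plated at 6 × 10⁵ cells/well, then exposed overnight-later to vehicle (DMSO) or test compound for 4 h. Lysis in RIPA with protease inhibitors, 1 mM PMSF and 1 μM TSA; 100000g spin, 30 min, 4 °C. BCA protein, then AcTub ELISA. Fold-change versus vehicle, at least triplicate, two-tailed unpaired t test.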

In test [3] the test system is COX-derived PGD2 and PGE2 in RBL-1 cells. It counts as cell-based, rat.

Consider 13 compounds from PMC5483893 (Journal of Medicinal Chemistry, 2017).

Regarding `Cc1nc(Cl)c(-c2c(F)cccc2F)n1-c1ccc(Cl)cc1` [Compound 85, 4-Chloro-1-(4-chlorophenyl)-5-(2,6-difluorophenyl)-2-methyl-1H-imidazole], in test [1], the “effect on total α-tubulin levels” value was “cause a significant reduction in total α-tubulin levels”. With `Cc1ccc(F)c(-c2cnc(Cl)n2-c2ccc(Cl)cc2)c1F` [Compound 63, 2-Chloro-1-(4-chlorophenyl)-5-(2,6-difluoro-3-methylphenyl)-1H-imidazole], the “effect on total α-tubulin levels” value in test [1] is “cause a significant reduction in total α-tubulin levels”.

Regarding `COc1cc(F)c(-c2c(Cl)nc(C)n2-c2ccc(Cl)cc2)c(F)c1` [Compound 2, 4-Chloro-1-(4-chlorophenyl)-5-(2,6-difluoro-4-methoxyphenyl)-2-methyl-1H-imidazole], the “shape of concentration–response in the AcTub assay” value (“shape of concentration–response” below) in test [2] is “bell-shaped concentration–response relationship”. Besides, the “effect on total α-tubulin levels” value in test [1] is given as “cause a significant reduction in total α-tubulin levels”. `Fc1cccc(F)c1-c1c(Cl)nc(Cl)n1-c1ccccc1Cl` [Compound 104, 2,4-Dichloro-1-(2-chlorophenyl)-5-(2,6-difluorophenyl)-1H-imidazole]: in test [3] (RBL-1 cells), the “inhibition in the PGD2/PGE2 assay” value was > 50%. In addition, the “elevation in AcTub without decrease of α-tubulin” value in test [2] (1 or 10 μM) is recorded as “produce an elevation in AcTub at 1 or 10 μM without decreasing α-tubulin level”. `Fc1ccc(Cl)c(F)c1-c1cnc(Cl)n1-c1ccc(Cl)cc1` [Compound 66, 2-Chloro-5-(3-chloro-2,6-difluorophenyl)-1-(4-chlorophenyl)-1H-imidazole]: the “effect on total α-tubulin levels” value in test [1] is on record as “cause a significant reduction in total α-tubulin levels”.

As for `COc1ccc(-c2cncn2-c2ccc(Cl)cc2)cc1` [Compound 51, 1-(4-Chlorophenyl)-5-(4-methoxyphenyl)-1H-imidazole], the “inhibition of the combined PGD2/PGE2 synthesis” value in test [3] (RBL-1 cell assay, tested at 10 μM) is reported as “near complete inhibition”. The “MT activity (AcTub increase), inactive compounds” value in test [2] (QBI-293 cells, 1 and 10 μM) is listed as “essentially devoid of MT activity”. On to `Cc1ncc(-c2c(F)ccc(F)c2F)n1-c1ccc(Cl)cc1` [Compound 34, 1-(4-Chlorophenyl)-2-methyl-5-(2,3,6-trifluorophenyl)-1H-imidazole], for which the “effect on total α-tubulin levels” value in test [1] was “cause a significant reduction in total α-tubulin levels”. As to `COc1cc(F)c(-c2c(Cl)nc(Cl)n2-c2ccc(Cl)cc2)c(F)c1` [Compound 58, 2,4-Dichloro-1-(4-chlorophenyl)-5-(2,6-difluoro-4-methoxyphenyl)-1H-imidazole], the “shape of concentration–response” value in test [2] is “bell-shaped concentration–response relationship”. The “effect on total α-tubulin levels” value in test [1] is reported as “cause a significant reduction in total α-tubulin levels”. For the compound `Cc1nc(Cl)n(-c2ccc(Cl)cc2)c1-c1c(F)ccc(Cl)c1F` [Compound 30, 2-Chloro-5-(3-chloro-2,6-difluorophenyl)-1-(4-chlorophenyl)-4-methyl-1H-imidazole], the “effect on total α-tubulin levels” value in test [1] is “cause a significant reduction in total α-tubulin levels”. The same measure, in the same setting: to `Cc1nc(Cl)c(-c2c(F)ccc(Cl)c2F)n1-c1ccc(Cl)cc1` [Compound 65, 4-Chloro-5-(3-chloro-2,6-difluorophenyl)-1-(4-chlorophenyl)-2-methyl-1H-imidazole] belongs “cause a significant reduction in total α-tubulin levels”.

As for `Cc1nc(Cl)c(-c2c(F)ccc(F)c2F)n1-c1ccc(Cl)c(F)c1` [Compound 71, 4-Chloro-1-(4-chloro-3-fluorophenyl)-2-methyl-5-(2,3,6-trifluorophenyl)-1H-imidazole], the “shape of concentration–response” value in test [2] is given as “bell-shaped concentration–response relationship”. Also, the “effect on total α-tubulin levels” value in test [1] was “cause a significant reduction in total α-tubulin levels”. Regarding `Fc1cc(F)c(-c2c(Cl)ncn2-c2ccc(Cl)nc2)c(F)c1` [Compound 73, 2-Chloro-5-(4-chloro-5-(2,4,6-trifluorophenyl)-1H-imidazol-1-yl)pyridine], in test [1], the “effect on total α-tubulin levels” value was “cause a significant reduction in total α-tubulin levels”. The same measure, in the same setting: as for `Cc1ccc(F)c(-c2c(Cl)ncn2-c2ccc(Cl)cc2)c1F` [Compound 62, 4-Chloro-1-(4-chlorophenyl)-5-(2,6-difluoro-3-methylphenyl)-1H-imidazole], the entry is “cause a significant reduction in total α-tubulin levels”.
